From ChEMBL document CHEMBL1126773, “Synthesis, physicochemical properties, and biological evaluation of N-substituted 2-alkyl-3-hydroxy-4(1H)-pyridinones: orally active iron chelators with clinical potential” (J Med Chem, 1993)

Key:
[1] = Partition coefficient (logD7.4); assay type: physicochemical; conditions: octanol/water, pH 7.4
Outline: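 Automated filter-probe partitioning between MOPS buffer (50 mM, pH 7.4) and octan-1-ol, each phase pre-equilibrated with the other and purged with nitrogen. UV absorbance was read until stable, then octanol was added in at least 10 aliquots. An estimate came from each addition, giving a mean and standard deviation.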

[2] = target: Serotransferrin (Homo sapiens) (UniProt P02787); test: Percentage of removal of iron from iron-protein-transferrin; assay type: functional; set-up: concentration or dose not given beside the values
Serotransferrin (Homo sapiens), sequence (P02787 whole entry): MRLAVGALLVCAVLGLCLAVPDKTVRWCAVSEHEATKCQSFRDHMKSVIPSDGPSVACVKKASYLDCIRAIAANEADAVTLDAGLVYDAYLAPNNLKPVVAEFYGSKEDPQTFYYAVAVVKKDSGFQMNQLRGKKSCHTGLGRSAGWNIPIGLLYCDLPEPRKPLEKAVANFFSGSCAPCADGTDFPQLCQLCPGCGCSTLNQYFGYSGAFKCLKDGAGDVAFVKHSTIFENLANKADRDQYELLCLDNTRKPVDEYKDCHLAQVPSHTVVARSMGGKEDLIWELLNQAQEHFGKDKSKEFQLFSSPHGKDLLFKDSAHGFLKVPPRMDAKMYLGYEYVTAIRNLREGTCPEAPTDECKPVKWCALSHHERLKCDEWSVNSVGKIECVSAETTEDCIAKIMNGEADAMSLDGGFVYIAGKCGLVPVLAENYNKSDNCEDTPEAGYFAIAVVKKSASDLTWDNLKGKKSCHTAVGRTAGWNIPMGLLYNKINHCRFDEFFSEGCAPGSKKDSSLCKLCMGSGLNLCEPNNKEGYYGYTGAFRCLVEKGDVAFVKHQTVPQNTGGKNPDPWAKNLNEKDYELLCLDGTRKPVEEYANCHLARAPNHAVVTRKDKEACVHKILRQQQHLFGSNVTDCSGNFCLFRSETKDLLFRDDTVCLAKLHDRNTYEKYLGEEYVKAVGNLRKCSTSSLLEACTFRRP
Outline: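 Human transferrin, Fe(III)-loaded (50 μM), was mixed with chelator (100 μM) in MOPS (0.05 M, pH 7.4, 25 °C) with 25 mM NaHCO3. Absorbance at 400–500 nm was scanned every 2 min for 10 min, then every 5 min up to 3 h.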

[3] = Acid dissociation constant (pKa2) was determined
[4] = Acid dissociation constant (pKa1) was determined; assay type: physicochemical; conditions: for pKa: read-out: pKa1
Outline: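 Simultaneous spectrophotometric/potentiometric titration of the ligand. Temperature held at 22.5 ± 0.1 °C, ionic strength 0.1 with KNO3. pKa values were obtained by global optimization across titrations at several ligand concentrations.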

[5] = Percentage of release of lactic dehydrogenase from rat hepatocytes; assay type: functional, Hepatocyte
Outline: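 Primary rat hepatocytes were plated at 1 × 10⁶/dish, pulsed 17 h with human diferric ⁵⁹Fe-transferrin (100 µg/mL), washed, then exposed to chelators in triplicate. LDH was measured in the supernatant at 6 h.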

[6] = Logarithm of cumulative stability constant was determined
Equus caballus = species on record: Equus caballus; test: Percentage of removal of iron from iron-protein-ferritin; assay type: functional; set-up: concentration or dose not given beside the values
Outline: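 Horse spleen ferritin (iron cores equivalent to 450 μM) was incubated with chelator (5 mM) in HEPES (0.1 M, pH 7.2) at 37 °C for up to 36 h. Samples were ultrafiltered to separate the Fe(III) complex, and the filtrate absorbance was read (450 nm; concentrations from ε max).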

Rattus norvegicus = species on record: Rattus norvegicus; test: Percentage of mobilization of iron in 2 hours from rat hepatocytes; assay type: functional, Hepatocyte

**Q.** With `CCCCn1ccc(=O)c(O)c1CC` as the compound, how does the logD [1] read?
**A.** The logD was 1.22.

**Q.** With `CCCn1ccc(=O)c(O)c1C` as the compound, how does the Activity [2] read?
**A.** The Activity was 52%.

**Q.** And the pKa ([3]; pKa2)?
**A.** Its pKa is 9.92.

**Q.** What about the pKa [4] of the same compound?
**A.** The pKa was 3.62.

**Q.** What about the Activity [5] of the same compound?
**A.** Its Activity is 105%.

**Q.** And the “Log beta3” value [6]?
**A.** The value was 37.7.

**Q.** And the Activity (Equus caballus)?
**A.** The Activity was 28%.

**Q.** What about the Activity (Rattus norvegicus) of the same compound?
**A.** Its Activity is 252%.

**Q.** With `CCCCCCCCn1ccc(=O)c(O)c1C` as the compound, how does the logD [1] read?
**A.** Its logD is 2.88.

**Q.** Which Activity [2] does the source give for `Cc1c(O)c(=O)ccn1C` [DEFERIPRONE] here?
**A.** Its Activity is 54%.

**Q.** What about the “Log beta3” value [6] of the same compound?
**A.** Its value is 37.2.

**Q.** What about the logD [1] of the same compound?
**A.** Its logD is -0.77.

**Q.** And the Activity (Equus caballus)?
**A.** The Activity was 34%.

**Q.** Which logD [1] does the source give for `Cc1c(O)c(=O)ccn1CCCO` here?
**A.** The logD was -0.879.

**Q.** Which Activity [2] does the source give for `Cc1c(O)c(=O)ccn1C(C)C` here?
**A.** Its Activity is 51%.

**Q.** What about the logD [1] of the same compound?
**A.** The logD was 0.0492.

**Q.** And the Activity (Equus caballus)?
**A.** Its Activity is 26%.

**Q.** For `CCNC(=O)CCn1ccc(=O)c(O)c1C`, which logD [1] is on record?
**A.** The logD was -0.818.

**Q.** With `Cc1c(O)c(=O)ccn1CCCCO` as the compound, how does the logD [1] read?
**A.** The logD was -0.742.

**Q.** With `COCC(C)n1ccc(=O)c(O)c1C` (stereo not drawn) as the compound, how does the logD [1] read?
**A.** Its logD is -0.26.

**Q.** Which logD [1] does the source give for `CCc1nccc(O)c1O` here?
**A.** Its logD is 0.0453.

**Q.** With `CCCn1ccc(=O)c(O)c1CC` as the compound, how does the logD [1] read?
**A.** The logD was 0.702.

**Q.** With `CCc1c(O)c(=O)ccn1C(C)C` as the compound, how does the logD [1] read?
**A.** The logD was 0.732.

**Q.** For `Cc1c(O)c(=O)ccn1CCO`, which Activity [2] is on record?
**A.** The Activity was 47%.

**Q.** And the logD [1]?
**A.** Its logD is -1.1.

**Q.** And the Activity (Equus caballus)?
**A.** Its Activity is 29%.

**Q.** Which results are given for `CCn1ccc(=O)c(O)c1C`?
**A.** pKa ([3]; pKa2): 9.88; pKa [4]: 3.65; Log beta3 [6]: 37.7; logD [1]: -0.31

**Q.** Which logD [1] does the source give for `CNC(=O)CCn1ccc(=O)c(O)c1C` here?
**A.** The logD was -1.1.

**Q.** Which Activity [2] does the source give for `CCOCCCn1ccc(=O)c(O)c1C` here?
**A.** Its Activity is 49%.

**Q.** And the logD [1]?
**A.** Its logD is 0.121.

**Q.** For `Cc1c(O)c(=O)ccn1CCCC(=O)O`, which Activity [2] is on record?
**A.** Its Activity is 53%.

**Q.** And the Activity (Equus caballus)?
**A.** Its Activity is 12%.

**Q.** Which results are given for `CC(=O)NO` [ACETOHYDROXAMIC ACID]?
**A.** pKa ([3]; pKa2): 9.4; Log beta3 [6]: 28.3

**Q.** Which logD [1] does the source give for `CCc1c(O)c(=O)ccn1C` here?
**A.** The logD was -0.205.

**Q.** Which logD [1] does the source give for `CCCCCCn1ccc(=O)c(O)c1C` here?
**A.** Its logD is 1.9.

**Q.** With `CCCNC(=O)CCn1ccc(=O)c(O)c1C` as the compound, how does the logD [1] read?
**A.** Its logD is -0.396.

**Q.** With `Cc1c(O)c(=O)ccn1CCCN` as the compound, how does the logD [1] read?
**A.** The logD was -2.1.

**Q.** For `Oc1cccc2cccnc12` [OXYQUINOLINE], which Activity [5] is on record?
**A.** Its Activity is 260%.

**Q.** And the “Log beta3” value [6]?
**A.** Its value is 37.

**Q.** And the Activity (Rattus norvegicus)?
**A.** The Activity was 110%.

**Q.** For `Cc1c(O)c(=O)ccn1CCC(=O)N(C)C`, which logD [1] is on record?
**A.** Its logD is -1.16.

**Q.** For `CCN(CC)C(=O)CCn1ccc(=O)c(O)c1C`, which logD [1] is on record?
**A.** Its logD is -0.361.

**Q.** Which logD [1] does the source give for `CCc1c(O)c(=O)ccn1CCOC` here?
**A.** The logD was 0.0414.

**Q.** With `CCc1c(O)c(=O)ccn1CC` as the compound, how does the logD [1] read?
**A.** The logD was 0.25.

**Q.** Which results are given for `CC(=O)N(O)CCCCCNC(=O)CCC(=O)N(O)CCCCCNC(=O)CCC(=O)N(O)CCCCCN`?
**A.** Activity [2]: 5%; Activity (Equus caballus): 11%

**Q.** Which Activity [2] does the source give for `CCCCn1ccc(=O)c(O)c1C` here?
**A.** The Activity was 52%.

**Q.** And the pKa ([3]; pKa2)?
**A.** Its pKa is 9.87.

**Q.** What about the pKa [4] of the same compound?
**A.** The pKa was 3.62.

**Q.** And the logD [1]?
**A.** Its logD is 0.703.

**Q.** Which logD [1] does the source give for `Cc1c(O)c(=O)ccn1CCC(=O)NC(C)C` here?
**A.** The logD was -0.471.

**Q.** For `CCCCCn1ccc(=O)c(O)c1C`, which logD [1] is on record?
**A.** Its logD is 1.24.

**Q.** Which results are given for `Cc1nccc(O)c1O`?
**A.** pKa ([3]; pKa2): 9.76; pKa [4]: 3.7; Log beta3 [6]: 37.2; logD [1]: -0.495

**Q.** What does the source list for `Cc1c(O)c(=O)ccn1CCN`?
**A.** Activity [2]: 56%; logD [1]: -1.55; Activity (Equus caballus): 23%

**Q.** Which logD [1] does the source give for `CCOCCCn1ccc(=O)c(O)c1CC` here?
**A.** Its logD is 0.716.

**Q.** For `CCc1c(O)c(=O)ccn1CCO`, which logD [1] is on record?
**A.** The logD was -0.658.

**Q.** With `CCCCCCn1ccc(=O)c(O)c1CC` as the compound, how does the logD [1] read?
**A.** The logD was 2.28.

**Q.** Which results are given for `COCCn1ccc(=O)c(O)c1C`?
**A.** Activity [2]: 55%; logD [1]: -0.409; Activity (Equus caballus): 28%

**Q.** Which Activity [5] does the source give for `CCn1cccc(O)c1=O` here?
**A.** The Activity was 102%.

**Q.** What about the “Log beta3” value [6] of the same compound?
**A.** The value was 32.

**Q.** And the Activity (Rattus norvegicus)?
**A.** Its Activity is 115%.

**Q.** Which pKa2 [3] does the source give for `Oc1ccncc1O` here?
**A.** The pKa2 was 9.6.

**Q.** What about the pKa ([3]; pKa2) of the same compound?
**A.** Its pKa is 9.01.

**Q.** What about the pKa1 [4] of the same compound?
**A.** Its pKa1 is 3.6.

**Q.** And the pKa [4]?
**A.** Its pKa is 3.34.

**Q.** Which logD [1] does the source give for `CCN(C)C(=O)CCn1ccc(=O)c(O)c1C` here?
**A.** Its logD is -0.686.

**Q.** Which Activity [5] does the source give for `O/N=C/c1ccccn1` here?
**A.** Its Activity is 108%.

**Q.** And the “Log beta3” value [6]?
**A.** The value was 30.

**Q.** What about the Activity (Rattus norvegicus) of the same compound?
**A.** The Activity was 108%.

**Q.** Which pKa [3] does the source give for `Oc1ccccc1O` [CATECHOL] here?
**A.** Its pKa is 13.3.

**Q.** And the pKa [4]?
**A.** The pKa was 9.2.

**Q.** What about the “Log beta3” value [6] of the same compound?
**A.** Its value is 44.9.
